Assay results taken from ChEMBL document CHEMBL1132452, “Synthesis and anticonvulsant activity of novel and potent 2,3-benzodiazepine AMPA/kainate receptor antagonists” (J Med Chem, 1999).

Columns and labels:
Mus musculus [1] = organism: Mus musculus; assay: The compound was tested for Anticonvulsant activity against audiogenic seizures in DBA/2 mice in clonic phase; assay type: functional
Outline: (§1)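 Male DBA/2 mice (8–12 g, 22–25 days), groups of 10 per dose, given the compound ip in 30% DMSO/70% saline at doses within 3.3–200 µmol/kg. Sound stimulation 30 min later; latency and incidence of seizure phases scored. ED50 per phase by Litchfield–Wilcoxon, at least 32 animals per value.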

Mus musculus [2] = organism: Mus musculus; assay: The compound was tested for Anticonvulsant activity against maximal electroshock (MES) induced seizures in Swiss mice.; assay type: functional
Outline: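 Swiss mice given the compound ip in 30% DMSO/70% saline, then 45 min later ear-clip electroshock (50 mA, 20 ms pulses, 35 Hz, 400 ms). Protection was abolition of tonic hindlimb extension. Four to five doses, 8–10 mice each; ED50 by Litchfield–Wilcoxon.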

[3] = Relative lipophilicity of the compound; assay type: physicochemical; conditions: reversed-phase TLC, acetone/water 2:1
Outline: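 Reversed-phase TLC on plates dried at 105 °C for 1 h. Mobile phase acetone/water 2:1 (v/v). Compound in CHCl3 (3 mg/mL), 1 µL spotted. Five runs, each with a different placement on the plate. Mean Rf converted by Rm = log[(1/Rf) − 1]; higher Rm means higher lipophilicity.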

Mus musculus [4] = organism: Mus musculus; assay: The compound was tested for Anticonvulsant activity against Pentylenetetrazole (PTZ) induced seizures in Swiss mice; assay type: functional
Outline: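 Male Swiss mice (20–26 g, 42–48 days) pretreated ip with the compound in 30% DMSO/70% saline, then 45 min later PTZ 85 mg/kg (CD97) sc. Observed for 30 min; protection was absence of clonic spasms lasting at least 5 s. ED50 by Litchfield–Wilcoxon, at least 32 animals.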

Mus musculus [5] = organism: Mus musculus; assay: The compound was tested for Anticonvulsant activity against audiogenic seizures in DBA/2 mice in tonic phase; assay type: functional; outline: as §1
Mus musculus [6] = organism: Mus musculus; assay: The compound was tested for locomotor deficit (rotarod test) in Swiss mice.
Mus musculus [7] = assay: The compound was tested for Anticonvulsant activity against audiogenic seizures in DBA/2 mice in clonic phase. 30 min after ip administration.; assay type: functional; conditions: 0.5 h
Outline: (§2)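 Time course in male DBA/2 mice (8–12 g, 22–25 days) after ip dosing in 30% DMSO/70% saline, with auditory stimulation at the stated time after injection. Groups of 10 mice per time point; clonic-phase ED50 (95% confidence limits) by Litchfield–Wilcoxon, at least 32 animals per value.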

Mus musculus [8] = assay: The compound was tested for Anticonvulsant activity against audiogenic seizures in DBA/2 mice in clonic phase. 45 min after ip administration.; assay type: functional; conditions: 0.75 h; outline: as §2
Mus musculus [9] = organism: Mus musculus; assay: The compound was tested for Anticonvulsant activity against AMPA induced seizures in DBA/2 mice clonic phase.; assay type: functional
Mus musculus [10] = assay: The compound was tested for Anticonvulsant activity against audiogenic seizures in DBA/2 mice in clonic phase. 120 min after ip administration.; assay type: functional; conditions: 2 h; outline: as §2
Mus musculus [11] = organism: Mus musculus; assay: The compound was tested for Anticonvulsant activity against audiogenic seizures in DBA/2 mice after pretreatment with Aniracetam in tonic phase.; assay type: functional
Outline: (§3)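 Male DBA/2 mice (8–12 g, 22–25 days) given aniracetam 50 nmol icv 30 min before the ip compound (30% DMSO/saline), i.e. 60 min before auditory stimulation. Clonic or tonic phase incidence scored; ED50 by Litchfield–Wilcoxon, at least 32 animals.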

Mus musculus [12] = assay: The compound was tested for Anticonvulsant activity against audiogenic seizures in DBA/2 mice in clonic phase. 60 min after ip administration.; assay type: functional; conditions: 1 h; outline: as §2
Mus musculus [13] = assay: The compound was tested for Anticonvulsant activity against audiogenic seizures in DBA/2 mice in clonic phase. 90 min after ip administration.; assay type: functional; conditions: 1.5 h; outline: as §2
Mus musculus [14] = organism: Mus musculus; assay: The compound was tested for Anticonvulsant activity against KA induced seizures in DBA/2 mice.; assay type: functional
Mus musculus [15] = organism: Mus musculus; assay: The compound was tested for Anticonvulsant activity against audiogenic seizures in DBA/2 mice after pretreatment with Aniracetam in clonic phase; assay type: functional; outline: as §3
Mus musculus [16] = assay: The compound was tested for Anticonvulsant activity against audiogenic seizures in DBA/2 mice in clonic phase. 15 min after ip administration.; assay type: functional; conditions: 0.25 h; outline: as §2
Mus musculus [17] = organism: Mus musculus; assay: The compound was tested for Anticonvulsant activity against AMPA induced seizures in DBA/2 mice in tonic phase; assay type: functional

| SMILES | Rm [3] | ED50 (Mus musculus [1]) [µmol/kg] | ED50 (Mus musculus [2]) [µmol/kg] | ED50 (Mus musculus [4]) [µmol/kg] | ED50 (Mus musculus [5]) [µmol/kg] | TD50 (Mus musculus [6]) [µM/kg] | ED50 (Mus musculus [7]) [µmol/kg] | ED50 (Mus musculus [8]) [µmol/kg] | ED50 (Mus musculus [9]) [µmol/kg] | ED50 (Mus musculus [10]) [µmol/kg] | ED50 (Mus musculus [11]) [µmol/kg] | ED50 (Mus musculus [12]) [µmol/kg] | ED50 (Mus musculus [13]) [µmol/kg] | ED50 (Mus musculus [14]) [µmol/kg] | ED50 (Mus musculus [15]) [µmol/kg] | ED50 (Mus musculus [16]) [µmol/kg] | ED50 (Mus musculus [17]) [µmol/kg] |
| --- | --- | --- | --- | --- | --- | --- | --- | --- | --- | --- | --- | --- | --- | --- | --- | --- | --- |
| CCNC(=O)N1N=C(c2cccc(N)c2)c2cc3c(cc2CC1=O)OCO3 | -0.323 | 44.9 | 60.2 | 90.7 | 32.1 | 126 |  |  |  |  |  |  |  |  |  |  |  |
| CNC(=O)N1N=C(c2cccc(N)c2)c2cc3c(cc2CC1=O)OCO3 | -0.441 | 13.6 | 21.4 | 19.6 | 11.2 | 48.9 | 13.6 |  |  |  |  |  |  |  |  |  |  |
| CCCNC(=O)N1N=C(c2cccc(N)c2)c2cc3c(cc2CC1=O)OCO3 | -0.181 | 85.3 | > 100 | > 100 | 63.8 | >100 |  |  |  |  |  |  |  |  |  |  |  |
| Nc1cccc(C2=NN=C(S)Cc3cc4c(cc32)OCO4)c1 | -0.213 | 16.7 | 30.9 | 40.2 | 8.88 | 53.7 | 16.7 | 15.2 | 32.8 | > 50 | 85.9 | 22.4 | 45.2 | 18.6 | 65.2 | 32.6 | 26.2 |
| CCCCNC(=O)N1N=C(c2ccc(N)cc2)c2cc3c(cc2CC1=O)OCO3 | -0.11 | 38.7 | 79.7 | > 100 | 32.6 | 108 |  |  |  |  |  |  |  |  |  |  |  |
| CCNC(=O)N1N=C(c2ccc(N)cc2)c2cc3c(cc2CC1=O)OCO3 | -0.368 | 35 | 52.5 | 68.2 | 23.8 | 134 |  |  |  |  |  |  |  |  |  |  |  |
| CCCCNC(=O)N1N=C(c2cccc(N)c2)c2cc3c(cc2CC1=O)OCO3 | -0.075 | 18.1 | 26.6 | 36.4 | 12.7 | 56.2 |  |  |  |  |  |  |  |  |  |  |  |
| CNC(=O)N1N=C(c2ccc(N)cc2)c2cc3c(cc2CC1=O)OCO3 | -0.459 | 12.4 | 18.6 | 16.3 | 8.7 | 48.6 | 12.4 | 12.1 | 18.6 | 40.8 | 31 | 13 | 19.4 | 8.61 | 33.9 | 14.3 | 10.3 |
| Nc1cccc(C2=NNC(=O)Cc3cc4c(cc32)OCO4)c1 | -0.484 | 18 | 19.3 | 40.5 | 12.7 | 101 | 18 | 19.1 | 29.2 | > 50 | 40.6 | 26.3 | 47.1 | 23.2 | 55 | > 50 | 23.8 |
| CC1=NN=C(c2ccc(N)cc2)c2cc3c(cc2C1)OCO3 [GYKI-52466] | -0.404 |  |  |  |  | 76.1 |  | 37.2 |  | > 50 |  |  | > 50 | 27.8 |  | 10.8 |  |

The next lines start with results.

| Rm [3] | SMILES | ED50 (Mus musculus [1]) [µmol/kg] | ED50 (Mus musculus [2]) [µmol/kg] | ED50 (Mus musculus [4]) [µmol/kg] | ED50 (Mus musculus [5]) [µmol/kg] | TD50 (Mus musculus [6]) [µM/kg] | ED50 (Mus musculus [7]) [µmol/kg] | ED50 (Mus musculus [8]) [µmol/kg] | ED50 (Mus musculus [9]) [µmol/kg] | ED50 (Mus musculus [10]) [µmol/kg] | ED50 (Mus musculus [11]) [µmol/kg] | ED50 (Mus musculus [12]) [µmol/kg] | ED50 (Mus musculus [13]) [µmol/kg] | ED50 (Mus musculus [14]) [µmol/kg] | ED50 (Mus musculus [15]) [µmol/kg] | ED50 (Mus musculus [16]) [µmol/kg] | ED50 (Mus musculus [17]) [µmol/kg] |
| --- | --- | --- | --- | --- | --- | --- | --- | --- | --- | --- | --- | --- | --- | --- | --- | --- | --- |
| -0.25 | CCCNC(=O)N1N=C(c2ccc(N)cc2)c2cc3c(cc2CC1=O)OCO3 | 69.4 | 76.5 | > 100 | 49.2 | 182 |  |  |  |  |  |  |  |  |  |  |  |
| -0.269 | Nc1ccc(C2=NN=C(S)Cc3cc4c(cc32)OCO4)cc1 | 11.8 | 9.79 | 25.2 | 5.09 | 39.8 | 11.8 | 13.4 | 15.6 | > 50 | 16.3 | 19.6 | 45 | 15.6 | 31.4 | 5.9 | 11.5 |
| -0.552 | Nc1ccc(C2=NNC(=O)Cc3cc4c(cc32)OCO4)cc1 | 15.4 | 32.1 | 71.8 | 10.9 | 99.1 | 15.4 | 18.7 | 37.9 | > 50 | 39.6 | 21.3 | > 50 | 19.6 | 62.6 | 7.55 | 28.5 |
| -0.185 | SC1=NN=C(c2ccccc2)c2cc3c(cc2C1)OCO3 | 23.8 | 37.8 | 80.3 | 18.8 | 97.1 | 23.8 |  |  |  |  |  |  |  |  |  |  |
| -0.215 | O=C1Cc2cc3c(cc2C(c2ccccc2)=NN1)OCO3 | 43.3 | 42.6 | 78 | 40.6 | 159 | 43.3 |  |  |  |  |  |  |  |  |  |  |
